The source made the active and inactive calls. The rule behind the calls is not given here.

The target in data set [1] is T1, Tyrosinase (Agaricus bisporus) (UniProt O42713).
T1 sequence (whole entry): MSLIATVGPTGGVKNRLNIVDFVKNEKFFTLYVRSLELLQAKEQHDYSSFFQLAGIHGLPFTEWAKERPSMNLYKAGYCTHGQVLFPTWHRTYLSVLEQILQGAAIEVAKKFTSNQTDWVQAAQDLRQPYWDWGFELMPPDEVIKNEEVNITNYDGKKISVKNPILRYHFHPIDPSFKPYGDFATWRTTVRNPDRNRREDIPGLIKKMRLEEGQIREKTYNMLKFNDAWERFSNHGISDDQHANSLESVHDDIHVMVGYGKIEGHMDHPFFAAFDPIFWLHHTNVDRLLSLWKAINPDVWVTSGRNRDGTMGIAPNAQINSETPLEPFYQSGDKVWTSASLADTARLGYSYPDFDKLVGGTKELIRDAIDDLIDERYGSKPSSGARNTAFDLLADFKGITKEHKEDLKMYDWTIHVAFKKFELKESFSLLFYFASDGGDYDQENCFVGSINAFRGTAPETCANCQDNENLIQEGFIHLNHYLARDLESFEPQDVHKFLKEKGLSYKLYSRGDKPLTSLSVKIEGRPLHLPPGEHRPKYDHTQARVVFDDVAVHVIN
As to the kind of experiment: Inhibition of mushroom tyrosinase after 20 mins. The procedure, abridged: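 Mushroom tyrosinase in 0.1 M phosphate buffer with 0.03% (w/v) tyrosine as substrate, incubated 37 °C for 20 min. OD read at 492 nm; inhibition % = (1 − sample/control OD492) × 100. Arbutin positive control.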

A short description of data set [2]: Cytotoxicity against mouse B16-F1 cells. Format: cell-based. The procedure, abridged:
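MTT assay on B16F1 murine melanoma cells tested over 300−0.03 μM. Cells grown in DMEM with 10% FBS and 1% penicillin/streptomycin at 37 °C, 5% CO2.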

For data set [3], the system named is B16-F1. As to the kind of experiment: Inhibition of melanin synthesis in mouse B16-F1 cells at 30 uM after 30 mins by Fontana-Masson staining. It is filed as functional, cell-based. Particulars: in the assay text read “after 72 hrs” for “after 30 mins”. The gist of the method: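 B16F1 cells on slides treated with 30 μM, fixed in 4% paraformaldehyde for 30 min at room temperature. Melanin stained by Fontana−Masson (ammoniacal silver, gold chloride, sodium thiosulfate).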

For data set [4], the system named is B16-F1. As to the kind of experiment: Inhibition of melanin synthesis in mouse B16-F1 cells at 3 uM after 72 hrs by spectrophotometric analysis relative to control. It is filed as functional. The settings on record: B16-F1, 72 h. The procedure, abridged: (§1)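 B16F1 cells treated 72 h (3 or 30 μM). After lysis and centrifugation at 12000g, pellets dissolved in 1 N NaOH at 60 °C for 1 h. Absorbance read at 400 nm against a synthetic melanin standard, normalized to Bradford protein. Arbutin positive control. Means ± SE of three independent experiments.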

Data set [5] relates to B16-F1. As to the kind of experiment: Inhibition of melanin synthesis in mouse B16-F1 cells at 30 uM after 72 hrs by spectrophotometric analysis relative to control. Format: functional. Particulars: B16-F1, 72 h. The gist of the method:
as §1

For data set [6], the system named is B16-F1. Kind of data set: Inhibition of melanin synthesis in mouse B16-F1 cells after 72 hrs by spectrophotometric analysis. It is filed as functional, cell-based. The procedure, abridged: as §1
A short description of data set [7]: Cytotoxicity against mouse B16-F1 cells at 5 mM. Format: cell-based. Particulars: b16-f1, 5000 µM.
Data set [8] has as its target T2, Tyrosinase (Mus musculus) (UniProt P11344).
T2 sequence (whole entry): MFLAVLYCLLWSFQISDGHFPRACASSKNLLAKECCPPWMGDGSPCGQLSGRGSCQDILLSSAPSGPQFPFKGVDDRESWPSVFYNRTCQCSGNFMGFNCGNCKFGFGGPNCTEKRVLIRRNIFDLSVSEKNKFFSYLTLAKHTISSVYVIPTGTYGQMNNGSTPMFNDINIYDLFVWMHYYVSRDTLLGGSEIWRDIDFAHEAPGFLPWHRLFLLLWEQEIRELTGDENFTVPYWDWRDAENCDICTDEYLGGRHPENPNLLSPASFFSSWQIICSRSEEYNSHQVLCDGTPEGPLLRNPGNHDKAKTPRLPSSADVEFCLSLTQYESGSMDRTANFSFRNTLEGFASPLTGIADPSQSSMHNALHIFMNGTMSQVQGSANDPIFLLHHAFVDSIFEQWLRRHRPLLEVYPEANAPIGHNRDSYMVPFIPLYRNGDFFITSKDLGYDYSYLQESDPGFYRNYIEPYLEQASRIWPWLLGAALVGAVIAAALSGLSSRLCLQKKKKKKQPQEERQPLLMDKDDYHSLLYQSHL
Kind of data set: Inhibition of tyrosinase in mouse B16-F1 cells using L-DOPA as substrate at 3 uM after 72 hrs. Format: cell-based. The gist of the method: (§2)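 B16F1 cells treated 72 h with 3 or 30 μM. Cells lysed in 1% Triton X-100/PBS pH 6.8 and spun at 12000g, 4 °C. Supernatant mixed with 0.1% (w/v) L-DOPA; A475 followed over the first 2 h and normalized to total protein. Means ± SE of three independent experiments.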

Data set [9] has as its target T2, Tyrosinase (Mus musculus). Kind of data set: Inhibition of tyrosinase in mouse B16-F1 cells using L-DOPA as substrate at 30 uM after 72 hrs. It is filed as cell-based. The gist of the method:
as §2

For data set [10], the system named is B16/F1. Kind of data set: Inhibition of PKA in mouse B16-F1 cells assessed as decrease of MITF mRNA expression at 3 uM after 72 hrs by RT-PCR analysis. Format: cell-based. The gist of the method: (§3)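 B16F1 cells treated 72 h at 3 μM. Total RNA extracted with Trizol; cDNA made from 2 μg RNA with M-MLV reverse transcriptase and oligo(dT). qPCR run 95 °C 3 min, then 50 cycles of 95 °C 10 s, 56 °C 15 s, 72 °C 20 s, with melting-curve check. Expression calculated relative to cyclophilin. Means ± SE of three independent experiments.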

For data set [11], the system named is B16/F1. As to the kind of experiment: Inhibition of PKA in mouse B16-F1 cells assessed as decrease of TRP-1 mRNA expression at 3 uM after 72 hrs by RT-PCR analysis. Format: cell-based. The gist of the method: as §3
For data set [12], the system named is B16/F1. Kind of data set: Inhibition of PKA in mouse B16-F1 cells assessed as decrease of dopachrome tautomerase mRNA expression at 3 uM after 72 hrs by RT-PCR analysis. It is filed as cell-based. The gist of the method:
as §3

Data set [13] concerns B16/F1. Kind of data set: Inhibition of PKA in mouse B16-F1 cells assessed as decrease of MITF promoter- dependent paired-box 3 mRNA expression at 3 uM after 72 hrs […]. It is filed as cell-based. The procedure, abridged: (§4)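 Two-color oligonucleotide microarray on Mouse OneArray chips, comparing untreated and treated (3 μM) B16F1 cells labelled with Cy3/Cy5-dUTP. RNA extracted with RNAiso Plus and further purified. Arrays scanned and probe-level expression values computed.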

Data set [14] relates to B16/F1. As to the kind of experiment: Inhibition of PKA in mouse B16-F1 cells assessed as decrease of MITF promoter- dependent sex-determining region Y-box 10 mRNA expression at 3 uM after 72 hrs by […]. It is filed as cell-based. The gist of the method:
as §4

Data set [15] concerns B16/F1. Kind of data set: Inhibition of PKA in mouse B16-F1 cells assessed as decrease of MITF promoter- dependent lymphoid enhancer factor mRNA expression at 3 uM after 72 hrs by […]. It is filed as cell-based. The gist of the method: as §4
The subject of data set [16] is B16/F1. Kind of data set: Inhibition of PKA in mouse B16-F1 cells assessed as decrease of CREB mRNA expression at 3 uM after 72 hrs by […]. It is filed as cell-based. The gist of the method: as §4
The subject of data set [17] is B16/F1. As to the kind of experiment: Inhibition of PKA in mouse B16-F1 cells assessed as decrease of MC1R mRNA expression at 3 uM after 72 hrs by RT-PCR analysis. It is filed as cell-based.
The test system of data set [18] is B16/F1. As to the kind of experiment: Inhibition of PKA in mouse B16-F1 cells assessed as decrease of intracellular cAMP level at 3 uM after 72 hrs by colorimetric competitive immunoassay. It is filed as cell-based. The gist of the method: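 Cellular cAMP in B16F1 cells after 72 h at 3 μM, measured by colorimetric competitive immunoassay kit. Means ± SE of three independent experiments.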

Data set [19] deals with B16/F1. Kind of data set: Inhibition of PKA in mouse B16-F1 cells assessed as decrease of phosphorylated CREB expression at 3 uM after 72 hrs by immunoblotting. It is filed as cell-based. The procedure, abridged:
(§5)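 B16F1 cells treated 72 h at 3 μM. 40 μg total protein (Bradford) run on 10% SDS-PAGE and transferred to nitrocellulose. Blocked in TBS with 5% nonfat milk and 0.1% Tween 20. Probed with primary antibodies plus HRP secondaries and read by chemiluminescence. Band densities normalized to α-tubulin. Means ± SE of three independent experiments.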

Data set [20] deals with B16/F1. As to the kind of experiment: Inhibition of PKA in mouse B16-F1 cells assessed as effect on ERK2 phosphorylation at 3 uM after 72 hrs by immunoblotting. It is filed as cell-based.
Data set [21] relates to B16/F1. As to the kind of experiment: Inhibition of PKA in mouse B16-F1 cells assessed as effect on ERK2 mRNA expression at 3 uM after 72 hrs by RT-PCR analysis. It is filed as cell-based.
The test system of data set [22] is B16/F1. As to the kind of experiment: Inhibition of PKA in mouse B16-F1 cells assessed as decrease of MITF mRNA expression at 3 uM after 72 hrs by RT-PCR analysis relative to control. It is filed as cell-based. The procedure, abridged: as §3
The test system of data set [23] is B16/F1. As to the kind of experiment: Inhibition of PKA in mouse B16-F1 cells assessed as decrease of TRP-1 mRNA expression at 3 uM after 72 hrs by RT-PCR analysis relative to control. Format: cell-based. The gist of the method:
as §3

Data set [24] relates to B16/F1. As to the kind of experiment: Inhibition of PKA in mouse B16-F1 cells assessed as decrease of dopachrome tautomerase mRNA expression at 3 uM after 72 hrs by RT-PCR analysis relative to control. It is filed as cell-based. The gist of the method:
as §3

The subject of data set [25] is B16/F1. Kind of data set: Inhibition of PKA in mouse B16-F1 cells assessed as decrease of MITF protein expression at 3 uM after 72 hrs by immunoblotting relative to control. It is filed as cell-based. The procedure, abridged:
as §5

The test system of data set [26] is B16/F1. As to the kind of experiment: Inhibition of PKA in mouse B16-F1 cells assessed as decrease of TRP-1 protein expression at 3 uM after 72 hrs by immunoblotting relative to control. Format: cell-based. The gist of the method:
as §5

The test system of data set [27] is B16/F1. As to the kind of experiment: Inhibition of PKA in mouse B16-F1 cells assessed as decrease of dopachrome tautomerase protein expression at 3 uM after 72 hrs by immunoblotting relative to control. It is filed as cell-based. The procedure, abridged:
as §5

As for `OC[C@H]1O[C@@H](Oc2ccc(O)cc2)[C@H](O)[C@@H](O)[C@@H]1O` [ARBUTIN], the inhibition entry in data set [1] was “Active”. Further, the Activity result in data set [2] is recorded as “Toxic”.
Consider `COc1cc(/C=C/C(=O)O[C@H]2CC[C@]34C[C@]35CC[C@]3(C)[C@@H]([C@H](C)CCC=C(C)C)CC[C@@]3(C)[C@@H]5CC[C@H]4C2(C)C)ccc1O` [GAMMA ORYZANOL], for which, in the data set on B16-F1 [3], the inhibition entry is “Active”. The inhibition entry in data set [1] was “Dose-dependent effect”; in the data set with B16-F1 [6], “Dose-dependent effect”; in data set [8] it was 29%; in data set [9], 26%; in the data set with B16/F1 [10] it was 90%; in the data set with B16/F1 [11], 94%. In addition, the inhibition in the data set on B16/F1 [12] came out at 56%; in the data set on B16/F1 [13], 29%; with B16/F1 [14] it was 90%; in the data set with B16/F1 [15] it was 40%; with B16/F1 [16] it was 28%; in the data set on B16/F1 [17] it was 56%. The inhibition was determined as 13% in the data set on B16/F1 [18]; 57% in the data set with B16/F1 [19]; 59% with B16/F1 [22]; 69% in the data set on B16/F1 [23]; 51% in the data set on B16/F1 [24]; 64% in the data set on B16/F1 [25]. The inhibition amounted to 82% in the data set with B16/F1 [26] and 92% in the data set with B16/F1 [27]. In the data set with B16-F1 [4], this compound had an inhibition at 3 µM of 13%. For the same compound, the inhibition at 30 µM with B16-F1 [5] amounted to 28%. For the same compound, the Activity result in data set [7] was “Non-toxic”. The inhibition result in the data set on B16/F1 [20] and with B16/F1 [21] was “inactive” in each case.
